Laboratory results from ChEMBL document CHEMBL4043142, “Discovery of new leads against Mycobacterium tuberculosis using scaffold hopping and shape based similarity” (Bioorg Med Chem, 2017).
≈ marks a conversion by molar mass, not a printed value.

Key:
[1] = tested on: Mycobacterium tuberculosis; assay: Antitubercular activity against Mycobacterium tuberculosis H37Rv after 5 days by microplate alamar blue assay; assay type: functional; conditions: 120 h
Candida albicans = assay: Antifungal activity against Candida albicans ATCC 90028 at 32 ug/ml after 24 hrs; assay type: functional; conditions: ATCC 90028, 24 h
Pseudomonas aeruginosa = assay: Antimicrobial activity against gram-negative Pseudomonas aeruginosa ATCC 27853 at 32 ug/ml after 18 hrs; assay type: functional; conditions: ATCC 27853, 18 h
Method in brief: (§1)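 Whole-cell growth inhibition screen at a single final concentration of 32 µg/mL, in duplicate on different plates, with 0.3% DMSO final. Bacteria grown overnight in cation-adjusted Mueller Hinton broth at 37°C, diluted 40-fold, and grown 1.5-3 h to mid-log. Wells seeded at 5×10^5 CFU/mL and incubated 18 h at 37°C without shaking. OD600 read; percent inhibition calculated against media-only and untreated-bacteria controls on the same plate. Colistin (Gram-negative) and vancomycin (Gram-positive) were the standards.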

Staphylococcus aureus = assay: Antimicrobial activity against gram-positive Staphylococcus aureus ATCC 43300 at 32 ug/ml after 18 hrs; assay type: functional; conditions: ATCC 43300, 18 h; method in brief: as §1
[2] = tested on: Mycobacterium tuberculosis; assay: Antitubercular activity against Mycobacterium tuberculosis H37Rv at 50 ug/ml after 5 days by microplate alamar blue assay relative to control; assay type: functional; conditions: 120 h
Method in brief: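 M. tuberculosis H37Rv tested by microplate alamar blue assay, reading the resazurin-to-resorufin colour change, at an initial 50 µg/ml. Rifampicin and isoniazid were the standards.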

Cryptococcus neoformans = assay: Antifungal activity against Cryptococcus neoformans var. grubii ATCC 208821 at 32 ug/ml after 24 hrs; assay type: functional; conditions: ATCC 208821, 24 h
Method in brief: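 Single-concentration antifungal screen at a final 32 µg/mL, n=2 on different plates. Fungi grown 3 days on YPD agar at 30°C; suspension of 1-5×10^6 cells/mL made from five colonies, then diluted in YNB broth. Incubated 35°C for 24 h without shaking. C. albicans read at OD530. C. neoformans read as OD600-570 after resazurin (0.001% final) and a further 2 h at 35°C. Inhibition calculated against on-plate controls; fluconazole was the standard.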

Acinetobacter baumannii = assay: Antimicrobial activity against gram-negative Acinetobacter baumannii ATCC 19606 at 32 ug/ml after 18 hrs; assay type: functional; conditions: ATCC 19606 = CIP 70.34 = JCM 6841, 18 h; method in brief: as §1
[3] = Drug metabolism in rat liver microsomes after 60 mins; assay type: ADME, microsome; conditions: read-out: Drug metabolism
Method in brief: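 Rat liver microsomes incubated with compound for 60 min. Stability followed as the peak area ratio of compound to internal standard. p-Nitrophenol conversion to p-nitrocatechol served as the positive control.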

HepG2 [4] = assay: Cytotoxicity against human HepG2 cells after 24 hrs by MTT assay; assay type: cell-based; conditions: HepG2, 24 h
Method in brief: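 HepG2 cells seeded at 25,000-50,000 per well and allowed to adhere about 24 h at 37°C in 5% CO2. Serial dilutions (300, 100, 50, 10, 1, 0.1 µM) added in triplicate and incubated 24 h. MTT added to 10% of the total volume for 2-4 h in the dark. Formazan dissolved in 100% DMSO, absorbance read at 570 nm, and IC50 calculated.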

[5] = Cytotoxicity against African green monkey Vero cells after 72 hrs by sulforhodamine B assay; assay type: cell-based; conditions: chlorocebus sabaeus
HepG2 [6] = assay: Cytotoxicity against human HepG2 cells after 48 hrs by CellTiter-Glo assay; assay type: cell-based; conditions: HepG2, 48 h
[7] = tested on: Mycobacterium tuberculosis; assay: Antitubercular activity against Mycobacterium tuberculosis H37Rv ATCC 25618 after 6 days by resazurin dye based assay; assay type: functional; conditions: H37Rv ATCC 25618, 144 h
[8] = Protection index, ratio of IC50 for African green monkey Vero cells to MIC for Mycobacterium tuberculosis H37Rv
[9] = Protection index, ratio of IC50 for HepG2 cells to MIC for Mycobacterium tuberculosis H37Rv
[10] = Half life in mouse microsomes; assay type: ADME, Microsome
Vero = assay: Cytotoxicity against African green monkey Vero cells after 72 hrs by MTT assay; assay type: cell-based; conditions: Chlorocebus sabaeus
Klebsiella pneumoniae = assay: Antimicrobial activity against gram-negative Klebsiella pneumoniae ATCC 700603 at 32 ug/ml after 18 hrs; assay type: functional; conditions: ATCC 700603, 18 h; method in brief: as §1
Liver = assay: Drug level in rat liver microsomes treated with p-nitrophenol after 60 mins; assay type: ADME, microsome; conditions: 1 h
Method in brief: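 p-Nitrophenol incubated 60 min with rat liver microsomes as the positive control; its conversion to p-nitrocatechol was measured.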

[11] = tested on: Mycobacterium tuberculosis; assay: Antitubercular activity against clinical isolates of Mycobacterium tuberculosis by broth microdilution assay; assay type: functional

Structure (SMILES)	MIC95 [1] [µg/mL]	inhibition at 32 µg/mL (Candida albicans) [%]	inhibition at 32 µg/mL (Pseudomonas aeruginosa) [%]	inhibition at 32 µg/mL (Staphylococcus aureus) [%]	inhibition at 50 µg/mL [2] [%]	other results
COc1ccc(-c2nc3ccccc3n2-c2ccccc2)cc1O	8 (≈ 25.3 µM)	6.64 to 11.3	1.32 to 7.73	7.7 to 15.5	95	–
COc1ccc(-c2nc3ccccc3n2-c2ccc(Cl)cc2)cc1OC	20.3 (≈ 55.6 µM)	7.63 to 8.23	–	1.03 to 9.81	95	inhibition at 32 µg/mL (Cryptococcus neoformans): 0.95 to 4.02%; inhibition at 32 µg/mL (Acinetobacter baumannii): 39.9 to 42.6%; metabolised at 1 h [3]: 5%; IC50 (HepG2 [4]): 49.9 µM; GI50 at 72 h [5]: 8.2 µM
Cc1ccn2c(CN3CCOCC3)c(-c3ccccc3)nc2c1	40 (≈ 130 µM)	0.89 to 1.68	10.6 to 15.2	15.8 to 23.5	95	–
c1ccc(-c2nc3ccccn3c2CN2CCCCC2)cc1	> 50	2.41 to 3.93	11.4 to 17.7	14.8 to 19.4	95	inhibition at 32 µg/mL (Acinetobacter baumannii): 1.56 to 10.4%
COc1cccc(-c2nc3ccccc3n2-c2ccc(Cl)cc2)c1	> 50	4.73 to 28.1	2.25 to 13	–	67	inhibition at 32 µg/mL (Cryptococcus neoformans): 6.16 to 19.6%; inhibition at 32 µg/mL (Acinetobacter baumannii): 49.4 to 50.8%
Fc1ccc(-c2nc3ccccn3c2CN2CCOCC2)cc1	22.2 (≈ 71.3 µM)	0.63 to 5.39	11 to 14.3	22.3 to 30.3	95	–
COc1ccc(-c2nc(-c3ccccc3)cn2-c2ccccc2)cc1	20.3 (≈ 62.2 µM)	17.5 to 26.4	2.98 to 16.6	3.07 to 13.3	95	inhibition at 32 µg/mL (Acinetobacter baumannii): 23.1 to 34.8%
Cc1ccn2c(CN3CCOCC3)c(-c3ccc(F)cc3)nc2c1	23.9 (≈ 73.5 µM)	2.74 to 7.44	9.71 to 27	20.1 to 21.8	95	–
COc1ccc(-c2nc3ccccc3n2-c2cccc(Cl)c2)cc1	> 50	4.66 to 7.76	7.07 to 24.5	14.1 to 16	0	–
Cc1ccc(-c2cc(CN3CCSCC3)c(C)n2-c2ccc(F)cc2)cc1	–	–	–	–	–	IC50 (HepG2 [6]): 24 µM; MIC [7]: 0.16 µM (≈ 0.0609 µg/mL); Ratio [8]: 127.5 - 1937.5; Ratio [9]: 127.5 - 1937.5; half-life [10]: 8.2 min; IC50 (Vero): 179 µM
c1ccc(-c2nc3ccccn3c2CN2CCOCC2)cc1	> 50	0.3 to 6.38	9.04 to 16.5	26.1 to 28.6	95	inhibition at 32 µg/mL (Klebsiella pneumoniae): 2.52 to 13.8%; inhibition at 32 µg/mL (Cryptococcus neoformans): 2.71 to 3.04%
COc1ccc(-c2nc3ccccc3n2-c2ccc(C(C)C)cc2)cc1	> 50	13.1 to 14.2	6.29 to 15.7	6.25 to 12.4	68	inhibition at 32 µg/mL (Cryptococcus neoformans): 7.06 to 11%; inhibition at 32 µg/mL (Acinetobacter baumannii): 23.8 to 36.1%
NNC(=O)c1ccncc1 [ISONIAZID]	0.06 to 0.11 (≈ 0.438 to 0.802 µM)	–	–	–	95	–
CSc1ccc(-c2cc(CN3CCSCC3)c(C)n2-c2ccc(F)cc2)cc1	–	–	–	–	–	IC50 (HepG2 [6]): 5.9 µM; MIC [7]: 0.16 µM (≈ 0.066 µg/mL); Ratio [8]: 127.5 - 1937.5; Ratio [9]: 127.5 - 1937.5; half-life [10]: 10 min; IC50 (Vero): 15.2 µM
CO[C@H]1/C=C/O[C@@]2(C)Oc3c(C)c(O)c4c(O)c(c(/C=N/N5CCN(C)CC5)c(O)c4c3C2=O)NC(=O)/C(C)=C\C=C\[C@H](C)[C@H](O)[C@@H](C)[C@@H](O)[C@@H](C)[C@H](OC(C)=O)[C@@H]1C [RIFAMPIN]	0.03 to 0.5 (≈ 0.0365 to 0.608 µM)	–	–	–	95	–
Oc1ccc(-c2nc(-c3ccccc3)cn2-c2ccccc2)cc1	17.8 (≈ 57 µM)	–	–	–	95	–
Cc1ccc2nc(-c3ccc(F)cc3)c(CN3CCOCC3)n2c1	17 (≈ 52.2 µM)	3.4 to 6.17	–	25.1 to 26.2	95	–
COc1ccc(-c2nc3ccccc3n2-c2ccc(Br)cc2)cc1	> 50	9.75 to 11.7	–	12.3 to 15	92	inhibition at 32 µg/mL (Acinetobacter baumannii): 1.56 to 58.1%; metabolised at 1 h [3]: 2%; IC50 (HepG2 [4]): 113 µM; GI50 at 72 h [5]: 5 µM
O=[N+]([O-])c1ccc(O)c(O)c1 [4-Nitrocatechol]	–	–	–	–	–	Drug metabolism (Liver): Metabolite_Detected
Cc1ccn2c(CN3CCCCC3)c(-c3ccccc3)nc2c1	33.7 (≈ 110 µM)	–	–	–	95	–
COc1ccc(-c2nc3ccccc3n2-c2ccc(Cl)cc2)cc1	2.3 (≈ 6.87 µM)	12.2 to 12.9	1.34 to 9.75	–	95	metabolised at 1 h [3]: 0%; IC50 (HepG2 [4]): 203 µM; GI50 at 72 h [5]: 29 µM
COc1ccc(-c2cc(CN3CCSCC3)c(C)n2-c2ccc(F)cc2)cc1	–	–	–	–	–	IC50 (HepG2 [6]): > 2420 µM; MIC [7]: 0.2 µM (≈ 0.0793 µg/mL); Ratio [8]: 127.5 - 1937.5; Ratio [9]: 127.5 - 1937.5; half-life [10]: < 5 min; IC50 (Vero): > 302 µM
COc1ccc(-c2nc3ccccc3n2-c2ccc(F)cc2)cc1	> 50	1.62 to 1.69	5.18 to 12.8	11.6 to 12.7	6	–
COc1ccc(-c2nc3ccccc3n2-c2cc(C)ccc2C)cc1	> 50	1.69 to 4.32	5.72 to 19.7	9.57 to 10	80	inhibition at 32 µg/mL (Acinetobacter baumannii): 3.5 to 38.8%
COc1ccc(-c2nc3ccccc3n2-c2cccc(OC)c2)cc1	> 50	5.26 to 8.76	9.8 to 11.2	7.42 to 20.4	14	inhibition at 32 µg/mL (Acinetobacter baumannii): 19.7 to 59.9%
COc1ccc(-c2nc3ccccc3n2-c2ccc(Cl)cc2)c(OC)c1	48.3 (≈ 132 µM)	2.68 to 3.53	–	10.9 to 14.2	95	inhibition at 32 µg/mL (Klebsiella pneumoniae): 3.25 to 9.39%
Cc1c(CN2CCN(C)CC2)cc(-c2ccc(Cl)cc2)n1-c1ccc(Cl)cc1	–	–	–	–	–	IC50 (HepG2 [6]): 7.8 µM; MIC [7]: 5 µM (≈ 2.07 µg/mL); Ratio [8]: 127.5 - 1937.5; Ratio [9]: 127.5 - 1937.5; half-life [10]: > 30 min; MIC [11]: 1.5 µg/mL (≈ 3.62 µM)
Cc1c(CN2CCOCC2)cc(-c2ccc(C(C)C)cc2)n1-c1ccc(F)cc1	–	–	–	–	–	IC50 (HepG2 [6]): 15.3 µM; MIC [7]: 0.12 µM (≈ 0.0471 µg/mL); half-life [10]: > 30 min; IC50 (Vero): 50.1 µM
